Measured values as given in ChEMBL document CHEMBL4765308, “N-alkylpiperidine carbamates as potential anti-Alzheimer's agents” (Eur J Med Chem, 2020).
pIC50: −log10 of the molar value. Counter-ions that a name gives are not always drawn.

Experiments:
Cholinesterase = Cholinesterase (Homo sapiens, UniProt P06276); assay: Inhibition of human BuchE using butyrylthiocholine iodide as substrate preincubated for 30 mins followed by substrate addition by Ellman's method
[1] = target: T1, Amine oxidase [flavin-containing] B (Homo sapiens, UniProt P27338); assay: Inhibition of human recombinant microsomal MAO-B expressed in baculovirus-infected BTI-TN-5B1-4 cells assessed as inhibition of H2O2 production using p-tyramine as substrate preincubated for 15 mins followed by substrate addition by Amplex Red reagent based fluorescence analysis
T1 sequence (P27338 whole entry): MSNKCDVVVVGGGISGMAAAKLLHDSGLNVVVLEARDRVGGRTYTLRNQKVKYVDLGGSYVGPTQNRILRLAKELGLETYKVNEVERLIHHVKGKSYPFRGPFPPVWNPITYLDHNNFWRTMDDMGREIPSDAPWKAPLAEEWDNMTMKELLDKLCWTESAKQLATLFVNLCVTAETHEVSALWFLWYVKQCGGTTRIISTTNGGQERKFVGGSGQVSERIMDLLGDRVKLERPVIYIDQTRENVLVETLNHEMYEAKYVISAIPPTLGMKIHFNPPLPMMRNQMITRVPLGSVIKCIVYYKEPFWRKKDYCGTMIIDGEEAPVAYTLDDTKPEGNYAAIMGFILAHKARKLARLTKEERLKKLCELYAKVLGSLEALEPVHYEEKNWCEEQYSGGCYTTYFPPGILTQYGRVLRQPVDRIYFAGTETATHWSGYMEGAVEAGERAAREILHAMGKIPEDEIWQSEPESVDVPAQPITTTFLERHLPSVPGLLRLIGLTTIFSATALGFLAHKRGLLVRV
Method in brief: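 Recombinant human MAO-A or MAO-B (insect-cell microsomes) preincubated with compound 15 min at 37 °C in 50 mM sodium phosphate, pH 7.4, 0.05% Triton X-114. Reaction started with 1 mM p-tyramine, 250 µM Amplex Red and 2 U/mL HRP (final concentrations). Resorufin fluorescence (ex 530/em 590 nm) followed for 20 min at 37 °C, duplicates. Blank-corrected residual activity; IC50 from a four-parameter Hill fit.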

Acetylcholinesterase = Acetylcholinesterase (Homo sapiens, UniProt P22303); assay: Inhibition of human AChE using acetylthiocholine iodide as substrate preincubated with enzyme for 30 mins followed by substrate addition by Ellman's method
Chain of Acetylcholinesterase (P22303 whole entry): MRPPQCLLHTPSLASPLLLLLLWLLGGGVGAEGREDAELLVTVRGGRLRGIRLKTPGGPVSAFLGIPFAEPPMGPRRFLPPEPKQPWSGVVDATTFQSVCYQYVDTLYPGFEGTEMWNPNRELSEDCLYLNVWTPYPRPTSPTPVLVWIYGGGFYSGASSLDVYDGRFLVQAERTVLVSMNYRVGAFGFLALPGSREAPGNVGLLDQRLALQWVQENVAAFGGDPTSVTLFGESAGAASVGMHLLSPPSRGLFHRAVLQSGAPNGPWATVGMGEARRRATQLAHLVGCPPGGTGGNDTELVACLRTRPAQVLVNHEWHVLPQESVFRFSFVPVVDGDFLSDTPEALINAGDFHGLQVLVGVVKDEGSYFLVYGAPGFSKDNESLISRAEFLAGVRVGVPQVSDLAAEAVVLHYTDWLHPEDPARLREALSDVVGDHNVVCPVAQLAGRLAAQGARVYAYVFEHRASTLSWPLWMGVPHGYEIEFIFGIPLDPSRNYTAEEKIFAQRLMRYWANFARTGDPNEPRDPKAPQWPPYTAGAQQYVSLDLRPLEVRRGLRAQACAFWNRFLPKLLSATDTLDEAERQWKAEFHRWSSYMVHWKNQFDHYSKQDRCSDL

[2] = target: T2, Amine oxidase [flavin-containing] A (Homo sapiens, UniProt P21397); assay: Inhibition of human recombinant microsomal MAO-A expressed in baculovirus-infected BTI-TN-5B1-4 cells assessed as inhibition of H2O2 production using p-tyramine as substrate preincubated for 15 mins followed by substrate addition by Amplex Red reagent based fluorescence analysis
T2 sequence (P21397 whole entry): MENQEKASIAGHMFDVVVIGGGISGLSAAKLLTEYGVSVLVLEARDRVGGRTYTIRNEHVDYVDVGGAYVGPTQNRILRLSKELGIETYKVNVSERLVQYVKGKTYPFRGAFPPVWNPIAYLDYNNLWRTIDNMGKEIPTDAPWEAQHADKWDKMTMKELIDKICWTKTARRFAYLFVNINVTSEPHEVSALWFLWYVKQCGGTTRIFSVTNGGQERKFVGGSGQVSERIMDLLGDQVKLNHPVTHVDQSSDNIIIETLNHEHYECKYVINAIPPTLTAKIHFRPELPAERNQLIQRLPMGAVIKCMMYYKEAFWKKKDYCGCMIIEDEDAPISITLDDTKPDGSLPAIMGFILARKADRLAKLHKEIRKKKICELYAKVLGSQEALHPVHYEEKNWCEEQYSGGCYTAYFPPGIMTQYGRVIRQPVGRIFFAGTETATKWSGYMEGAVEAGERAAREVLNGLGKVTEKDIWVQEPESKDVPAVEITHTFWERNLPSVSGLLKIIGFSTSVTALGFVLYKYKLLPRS

Homo sapiens = species on record: Homo sapiens; assay: Inhibition of HFIP-pretreated human amyloid beta (1 to 42) self aggregation at 10 uM incubated for 36 to 48 hrs by thioflavin-T based fluorescence method relative to control; details: time 36-48 hrs
Method in brief: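 HFIP-pretreated Aβ1-42 (1.5 µM) incubated with compound (10 µM) and thioflavin-T (10 µM final) at room temperature with continuous shaking for 36–48 h. Fluorescence (ex 440/em 490 nm) read every 3 min. Percent inhibition compared with Aβ + DMSO control, run in quadruplicate. Three independent experiments, mean ± SD, one-way ANOVA with Bonferroni test.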

Chain of Cholinesterase (P06276 whole entry): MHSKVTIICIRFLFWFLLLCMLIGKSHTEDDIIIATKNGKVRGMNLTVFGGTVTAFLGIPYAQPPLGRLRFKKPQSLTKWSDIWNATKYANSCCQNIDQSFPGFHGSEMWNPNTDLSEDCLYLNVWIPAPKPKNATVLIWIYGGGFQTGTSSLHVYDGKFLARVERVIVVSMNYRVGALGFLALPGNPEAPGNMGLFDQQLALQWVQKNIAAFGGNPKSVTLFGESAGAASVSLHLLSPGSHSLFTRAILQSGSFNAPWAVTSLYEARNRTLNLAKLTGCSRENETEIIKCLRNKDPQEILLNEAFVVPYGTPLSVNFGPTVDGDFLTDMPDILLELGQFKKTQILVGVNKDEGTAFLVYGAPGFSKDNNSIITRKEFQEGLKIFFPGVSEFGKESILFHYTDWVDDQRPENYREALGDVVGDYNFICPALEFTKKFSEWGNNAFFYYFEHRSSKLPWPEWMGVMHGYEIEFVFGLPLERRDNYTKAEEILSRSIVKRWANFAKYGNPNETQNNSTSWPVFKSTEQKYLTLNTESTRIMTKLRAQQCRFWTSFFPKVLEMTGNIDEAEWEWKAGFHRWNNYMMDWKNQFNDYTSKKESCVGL

Row | Structure (SMILES) | pIC50 (Cholinesterase) | pIC50 [1] | pIC50 (Acetylcholinesterase) | pIC50 [2] | inhibition (Homo sapiens)
1 | OC1CCN(C2Cc3ccccc3C2)CC1 | < 4.00 | < 4.00 | < 4.00 | < 4.00 | –
2 | OCC1CCCN(Cc2ccccc2)C1 (stereo not drawn) | < 4.00 | < 4.00 | < 4.00 | < 4.00 | –
3 | C#CCN1CCCC(O)C1 (stereo not drawn) | < 4.00 | < 4.00 | < 4.00 | < 4.00 | –
4 | CC(C)c1ccc(NC(=O)OC2CCN(C3Cc4ccccc4C3)CC2)cc1 | < 4.00 | < 4.00 | 5.64 | < 4.00 | –
5 | C#CCN1CCC(OC(=O)N(C)CC)CC1 | 4.94 | < 4.00 | < 4.00 | < 4.00 | –
6 | CCN(C)C(=O)OCC1CCN(C2Cc3ccccc3C2)CC1 | 5.35 | < 4.00 | < 4.00 | < 4.00 | –
7 | C#CCN1CCCC(COC(=O)Nc2ccccc2)C1 (stereo not drawn) | 4.53 | < 4.00 | < 4.00 | < 4.00 | –
8 | CCN(C)C(=O)OC1CCCN(C2Cc3ccccc3C2)C1 (stereo not drawn) | 5.01 | < 4.00 | < 4.00 | < 4.00 | –
9 | OC1CCCN(C2Cc3ccccc3C2)C1 (stereo not drawn) | < 4.00 | < 4.00 | < 4.00 | < 4.00 | –
10 | O=C(Nc1ccccc1)OC1CCCN(Cc2ccccc2)C1 (stereo not drawn) | 6.34 | 4.48 | < 4.00 | < 4.00 | –
11 | CC(C)c1ccc(NC(=O)OC2CCN(Cc3ccccc3)CC2)cc1 | 5.76 | < 4.00 | < 4.00 | < 4.00 | –
12 | O=C(Nc1ccccc1)OCC1CCCN(Cc2ccccc2)C1 (stereo not drawn) | 6.28 | 4.40 | 4.17 | < 4.00 | –
13 | OCC1CCCN(C2Cc3ccccc3C2)C1 (stereo not drawn) | < 4.00 | < 4.00 | < 4.00 | < 4.00 | –
14 | CC(C)c1ccc(NC(=O)OCC2CCN(C3Cc4ccccc4C3)CC2)cc1 | < 4.00 | < 4.00 | 5.39 | < 4.00 | –
15 | OC1CCN(Cc2ccccc2)CC1 | < 4.00 | < 4.00 | < 4.00 | < 4.00 | –
16 | CC(C)c1ccc(NC(=O)OCC2CCCN(Cc3ccccc3)C2)cc1 (stereo not drawn) | 6.93 | < 4.00 | 4.82 | < 4.00 | –
17 | CCN(C)C(=O)Oc1cccc([C@H](C)N(C)C)c1 [RIVASTIGMINE TARTRATE] | – | < 4.00 | – | – | < 20%
18 | C#CCN1CCC(COC(=O)Nc2ccccc2)CC1 | 4.84 | 4.99 | < 4.00 | < 4.00 | –
19 | CCN(C)C(=O)OC1CCCN(Cc2ccccc2)C1 (stereo not drawn) | 4.68 | < 4.00 | < 4.00 | < 4.00 | –
20 | C#CCN[C@@H]1CCc2ccccc21 [RASAGILINE MESYLATE] | < 4.00 | – | < 4.00 | – | < 20%
21 | COc1cc2c(cc1OC)C(=O)C(CC1CCN(Cc3ccccc3)CC1)C2 (stereo not drawn) | – | – | – | – | < 20%
22 | O=C(Nc1ccccc1)OC1CCN(C2Cc3ccccc3C2)CC1 | 4.74 | < 4.00 | 4.72 | < 4.00 | –
23 | C#CCN1CCC(O)CC1 | < 4.00 | < 4.00 | < 4.00 | < 4.00 | –
24 | C#CCN1CCC(COC(=O)Nc2ccc(C(C)C)cc2)CC1 | 4.61 | 6.50 | < 4.00 | < 4.00 | –

Row | Structure (SMILES) | pIC50 (Cholinesterase) | pIC50 [1] | pIC50 (Acetylcholinesterase) | pIC50 [2] | inhibition (Homo sapiens)
25 | CC(C)c1ccc(NC(=O)OCC2CCCN(C3Cc4ccccc4C3)C2)cc1 (stereo not drawn) | 6.35 | < 4.00 | 4.73 | < 4.00 | –
26 | CCN(C)C(=O)OC1CCN(C2Cc3ccccc3C2)CC1 | 4.39 | < 4.00 | < 4.00 | < 4.00 | –
27 | O=C(Nc1ccccc1)OCC1CCCN(C2Cc3ccccc3C2)C1 (stereo not drawn) | 6.75 | < 4.00 | < 4.00 | < 4.00 | –
28 | OCC1CCN(C2Cc3ccccc3C2)CC1 | < 4.00 | < 4.00 | < 4.00 | < 4.00 | –
29 | CC(C)c1ccc(NC(=O)OC2CCCN(C3Cc4ccccc4C3)C2)cc1 (stereo not drawn) | < 4.00 | < 4.00 | 5.10 | < 4.00 | –
30 | O=C(Nc1ccccc1)OC1CCN(Cc2ccccc2)CC1 | 5.18 | < 4.00 | < 4.00 | < 4.00 | –
31 | CCN(C)C(=O)OCC1CCCN(Cc2ccccc2)C1 (stereo not drawn) | 5.14 | < 4.00 | 4.02 | < 4.00 | –
32 | CCN(C)C(=O)OCC1CCCN(C2Cc3ccccc3C2)C1 (stereo not drawn) | 5.03 | < 4.00 | < 4.00 | < 4.00 | –
33 | C#CCN1CCCC(CO)C1 (stereo not drawn) | < 4.00 | < 4.00 | < 4.00 | < 4.00 | –
34 | C#CCN1CCC(CO)CC1 | < 4.00 | < 4.00 | < 4.00 | < 4.00 | –
35 | O=C(Nc1ccccc1)OCC1CCN(C2Cc3ccccc3C2)CC1 | 5.84 | < 4.00 | < 4.00 | < 4.00 | –
36 | Oc1ccc(/C=C/c2cc(O)cc(O)c2)cc1 | – | – | – | – | 86.6%
37 | OC1CCCN(Cc2ccccc2)C1 (stereo not drawn) | < 4.00 | < 4.00 | < 4.00 | < 4.00 | –
38 | CCN(C)C(=O)OC1CCN(Cc2ccccc2)CC1 | < 4.00 | < 4.00 | < 4.00 | < 4.00 | –
39 | C#CCN1CCCC(OC(=O)Nc2ccc(C(C)C)cc2)C1 (stereo not drawn) | < 4.00 | 4.14 | < 4.00 | < 4.00 | –
40 | CCN(C)C(=O)OCC1CCN(Cc2ccccc2)CC1 | 4.34 | < 4.00 | 4.14 | < 4.00 | –
41 | CC(C)c1ccc(NC(=O)OC2CCCN(Cc3ccccc3)C2)cc1 (stereo not drawn) | 5.49 | 4.53 | < 4.00 | < 4.00 | –
42 | C#CCN1CCC(OC(=O)Nc2ccccc2)CC1 | 4.72 | < 4.00 | < 4.00 | < 4.00 | –
43 | C#CCN1CCCC(OC(=O)N(C)CC)C1 (stereo not drawn) | < 4.00 | < 4.00 | < 4.00 | < 4.00 | –
44 | C#CCN1CCC(COC(=O)N(C)CC)CC1 | < 4.00 | < 4.00 | < 4.00 | < 4.00 | –
45 | OCC1CCN(Cc2ccccc2)CC1 | < 4.00 | < 4.00 | < 4.00 | < 4.00 | –
46 | C#CCN1CCCC(COC(=O)N(C)CC)C1 (stereo not drawn) | < 4.00 | < 4.00 | < 4.00 | < 4.00 | –
47 | C#CCN1CCCC(OC(=O)Nc2ccccc2)C1 (stereo not drawn) | 4.07 | < 4.00 | < 4.00 | < 4.00 | –
48 | C#CCN1CCCC(COC(=O)Nc2ccc(C(C)C)cc2)C1 (stereo not drawn) | 4.75 | 5.54 | < 4.00 | < 4.00 | –
